From ChEMBL document CHEMBL1147780, “Peptide inhibitors of Dengue virus NS3 protease. Part 1: Warhead” (Bioorg Med Chem Lett, 2006)
pKi: −log10 of the molar value. Where a SMILES comes first, the peptide text is derived from it. [ ]: non-standard residue; d: D form. The star is where a group is joined. Nle = CCCC[C@H](N)C(=O)O; Bz = O=C(c1ccccc1)*; CF3 = FC(F)(F)*

These compounds were tested against Genome polyprotein (dengue virus type 2, UniProt P29990) (assay: Inhibitory activity against CF40.NS3pro from Dengue virus type 2).
Genome polyprotein, sequence (P29990 1346-1475 limits assumed): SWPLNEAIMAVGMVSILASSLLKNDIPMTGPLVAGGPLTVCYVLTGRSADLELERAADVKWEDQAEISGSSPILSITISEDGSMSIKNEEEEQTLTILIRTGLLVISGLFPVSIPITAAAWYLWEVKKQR
Genome polyprotein, sequence (P29990 1476-2093 limits assumed): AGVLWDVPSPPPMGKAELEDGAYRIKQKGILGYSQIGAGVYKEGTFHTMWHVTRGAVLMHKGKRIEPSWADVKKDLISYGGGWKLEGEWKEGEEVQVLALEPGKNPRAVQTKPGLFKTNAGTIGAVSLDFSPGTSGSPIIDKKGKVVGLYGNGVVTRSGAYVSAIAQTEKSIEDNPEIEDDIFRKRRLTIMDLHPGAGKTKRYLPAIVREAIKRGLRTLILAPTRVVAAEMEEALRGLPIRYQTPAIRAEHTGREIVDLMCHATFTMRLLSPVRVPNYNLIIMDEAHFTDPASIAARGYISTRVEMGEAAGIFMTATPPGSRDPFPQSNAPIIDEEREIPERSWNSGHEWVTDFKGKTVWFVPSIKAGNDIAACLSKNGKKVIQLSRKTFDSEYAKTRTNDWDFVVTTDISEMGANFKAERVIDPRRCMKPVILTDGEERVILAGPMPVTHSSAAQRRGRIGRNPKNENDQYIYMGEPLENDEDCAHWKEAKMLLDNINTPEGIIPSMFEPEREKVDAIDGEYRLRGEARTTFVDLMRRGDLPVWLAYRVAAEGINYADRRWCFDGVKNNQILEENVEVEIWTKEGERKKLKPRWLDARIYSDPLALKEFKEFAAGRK
Method in brief: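 Enzyme: truncated dengue 2 NS3 protease fused through a flexible linker to a […] NS2B region. Inhibitors tested in 96-well format in 50 mM Tris, pH 8.5, with 1 mM CHAPS. Values reported as Ki.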
`CCCC[C@H](NC(=O)c1ccccc1)C(=O)N[C@@H](CCCCN)C(=O)N[C@@H](CCCN=C(N)N)C(=O)N[C@@H](CCCN=C(N)N)B(O)O` gave a pKi of 7.37. Work on `CCCC[C@H](NC(=O)c1ccccc1)C(=O)N[C@@H](CCCCN)C(=O)N[C@@H](CCCNC(=N)N)C(=O)N[C@@H](CCCNC(=N)N)C(=O)c1nc2ccccc2o1` yielded a pKi of 4.08. `CCCC[C@H](NC(=O)c1ccccc1)C(=O)N[C@@H](CCCCN)C(=O)N[C@@H](CCCNC(=N)N)C(=O)N[C@@H](CCCNC(=N)N)C(=O)c1nccs1` was tested, and the pKi was 4.37. With `CCCC[C@H](NC(=O)c1ccccc1)C(=O)N[C@@H](CCCCN)C(=O)N[C@@H](CCCN=C(N)N)C(=O)N[C@@H](CCCN=C(N)N)C(=O)NS(=O)(=O)C(F)(F)F` the pKi was less than 3.30. `CCCC[C@H](NC(=O)c1ccccc1)C(=O)N[C@@H](CCCCN)C(=O)N[C@@H](CCCN=C(N)N)C(=O)N[C@@H](CCCN=C(N)N)C(O)C(=O)NCc1ccccc1` (stereo partly specified) was tested, and the pKi was 3.75. `CCCC[C@H](NC(=O)c1ccccc1)C(=O)N[C@@H](CCCCN)C(=O)N[C@@H](CCCN=C(N)N)C(=O)N[C@@H](CCCN=C(N)N)C(=O)C(F)(F)F` (Bz-[Nle]KRR-CF3) gave a pKi of 6.07. In the case of `CCCC[C@H](NC(=O)c1ccccc1)C(=O)N[C@@H](CCCCN)C(=O)N[C@@H](CCCN=C(N)N)C(=O)N[C@@H](CCCN=C(N)N)C(N)=O` (Bz-[Nle]KRR-NH2), the pKi was 3.89. For `CCCC[C@H](NC(=O)c1ccccc1)C(=O)N[C@@H](CCCCN)C(=O)N[C@@H](CCCN=C(N)N)C(=O)N[C@@H](CCCN=C(N)N)C(=O)O` (Bz-[Nle]KRR-OH), the pKi was less than 3.30. With `CCCC[C@H](NC(=O)c1ccccc1)C(=O)N[C@@H](CCCCN)C(=O)N[C@H](C(=O)N[C@@H](CCCN=C(N)N)C(N)=O)[C@@H](C)O` (Bz-[Nle]KTR-NH2) the pKi was less than 3.30. Work on `CCCC[C@H](NC(=O)c1ccccc1)C(=O)N[C@@H](CCCCN)C(=O)N[C@H](C(=O)N[C@@H](CCCN=C(N)N)C(=O)O)[C@@H](C)O` (Bz-[Nle]KTR-OH) yielded a pKi of less than 3.30. In the case of `CCCC[C@H](NC(=O)c1ccccc1)C(=O)N[C@@H](CCCCN)C(=O)N[C@H](C(=O)N[C@H](C=O)CCCN=C(N)N)[C@@H](C)O` (Bz-[Nle]KTR-aldehyde), the pKi was less than 3.30.
